Laboratory results: ChEMBL document CHEMBL1135916, “Design, synthesis, and structure-activity relationship of pyridyl imidazolidinones: a novel class of potent and selective human enterovirus 71 inhibitors” (J Med Chem, 2002)

tested on: Enterovirus A71; test: Inhibition concentration against EV-71; format: functional, organism-based; settings: Enterovirus A

IC50 [µM]	Structure (SMILES)
0.66	O=C1N(CCCCCCCOc2ccc(Cl)cc2)CCN1c1ccncc1
> 25	O=C1N(CCCCCCOc2c(Cl)cccc2Cl)CCN1c1ccncc1
0.59	O=C1N(CCCCCOc2ccc(-c3ccc([N+](=O)[O-])cc3)cc2)CCN1c1ccncc1
> 25	CSc1ccc(OCCCCCCN2CCN(c3ccnc(Cl)c3)C2=O)cc1
1.35	O=C1N(CCCCCOc2ccc(C(F)(F)F)cc2)CCN1c1ccncc1
2.66	N#Cc1ccc(-c2ccc(OCCCCCN3CCN(c4ccncc4)C3=O)cc2)cc1
> 25	CC(C)(C)c1ccc(OCCCCCCN2CCN(c3cccnc3)C2=O)cc1
> 25	O=C1N(CCCCCCOc2ccc(Br)cc2)CCN1c1ccnc(Cl)c1
> 0.39	N#Cc1ccc(OCCCCCCN2CCN(c3ccncc3)C2=O)cc1
2.52	O=C1N(CCCCCCOc2ccc(Cl)cc2)CCN1c1cccnc1
> 25	O=C1N(CCCCCCOc2ccc(Br)cc2)CCN1c1ccncn1
> 25	Cc1ccc(OCCCCCCN2CCN(c3cccnc3)C2=O)cc1
> 25	COc1ccc(OCCCCCCN2CCN(c3ccncc3)C2=O)c(Cl)c1

tested on: not listed separately; test: Cytotoxicity against human normal skin fibroblast (W138) cells; format: cell-based; settings: W138 normal skin fibroblast cells
How it was run: (§1)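 Test compound at various concentrations added to D551 (human normal skin fibroblast), WI38 (human normal lung fibroblast) or RD cells; incubated 96 h at 37 °C; cells harvested and viable cells counted by trypan blue staining. Triplicate, at least twice.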

Structure (SMILES)	CC50 [µM]
O=C1N(CCCCCOc2ccc(-c3ccc([N+](=O)[O-])cc3)cc2)CCN1c1ccncc1	> 100

tested on: not listed separately; test: Cytotoxicity against human rhabdomyosarcoma (RD) cells; format: functional; settings: Homo sapiens, RD

Structure (SMILES)	CC50 [µM]
O=C1N(CCCCCCCOc2ccc(Cl)cc2)CCN1c1ccncc1	> 25
O=C1N(CCCCCCOc2c(Cl)cccc2Cl)CCN1c1ccncc1	> 25
O=C1N(CCCCCOc2ccc(-c3ccc([N+](=O)[O-])cc3)cc2)CCN1c1ccncc1	> 25
CSc1ccc(OCCCCCCN2CCN(c3ccnc(Cl)c3)C2=O)cc1	> 25
O=C1N(CCCCCOc2ccc(C(F)(F)F)cc2)CCN1c1ccncc1	12.5
N#Cc1ccc(-c2ccc(OCCCCCN3CCN(c4ccncc4)C3=O)cc2)cc1	> 25
CC(C)(C)c1ccc(OCCCCCCN2CCN(c3cccnc3)C2=O)cc1	> 25
O=C1N(CCCCCCOc2ccc(Br)cc2)CCN1c1ccnc(Cl)c1	> 25
N#Cc1ccc(OCCCCCCN2CCN(c3ccncc3)C2=O)cc1	0.39
O=C1N(CCCCCCOc2ccc(Cl)cc2)CCN1c1cccnc1	> 25
O=C1N(CCCCCCOc2ccc(Br)cc2)CCN1c1ccncn1	> 25
Cc1ccc(OCCCCCCN2CCN(c3cccnc3)C2=O)cc1	> 25
COc1ccc(OCCCCCCN2CCN(c3ccncc3)C2=O)c(Cl)c1	> 25

tested on: not listed separately; test: Cytotoxicity against human normal skin fibroblast (D551) cells; format: cell-based; settings: D551 normal skin fibroblast cells; how it was run: as §1

Structure (SMILES)	CC50 [µM]
O=C1N(CCCCCOc2ccc(-c3ccc([N+](=O)[O-])cc3)cc2)CCN1c1ccncc1	> 100
